In ChEMBL document CHEMBL2331450, “Potent BRAF kinase inhibitors based on 2,4,5-trisubstituted imidazole with naphthyl and benzothiophene 4-substituents” (Bioorg Med Chem, 2013):

Assays:
[1] = biological target: T1, Serine/threonine-protein kinase B-raf (Homo sapiens, UniProt P15056, V600E); assay: Inhibition of BRAF V600E mutant in human WM266.4 cells assessed as inhibition of ERK phosphorylation after 6 hrs by DELFIA assay; type: cell-based
Summary of the method: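 In BRAF-dependent WM266.4 cells, inhibition of ERK phosphorylation measured in a cellular assay and reported as IC50.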

[2] = Antiproliferative activity against human WM266.4 cells after 6 days by SRB assay; type: functional; settings: WM 266-4, 144 h
Summary of the method: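 BRAF-dependent WM266.4 melanoma cells; growth inhibition read by SRB staining and reported as GI50.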

[3] = biological target: T1, Serine/threonine-protein kinase B-raf; assay: Inhibition of human recombinant N-terminal His-tagged BRAF V600E mutant expressed in Sf9 cells using GST-tagged MEK1 and ATP as substrate incubated for 10 mins prior to ATP addition measured after 45 mins by DELFIA assay
Summary of the method: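 Enzyme assay with the V600E BRAF mutant in vitro; inhibition reported as IC50.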

T1 sequence (P15056 2-766 V600E limits assumed): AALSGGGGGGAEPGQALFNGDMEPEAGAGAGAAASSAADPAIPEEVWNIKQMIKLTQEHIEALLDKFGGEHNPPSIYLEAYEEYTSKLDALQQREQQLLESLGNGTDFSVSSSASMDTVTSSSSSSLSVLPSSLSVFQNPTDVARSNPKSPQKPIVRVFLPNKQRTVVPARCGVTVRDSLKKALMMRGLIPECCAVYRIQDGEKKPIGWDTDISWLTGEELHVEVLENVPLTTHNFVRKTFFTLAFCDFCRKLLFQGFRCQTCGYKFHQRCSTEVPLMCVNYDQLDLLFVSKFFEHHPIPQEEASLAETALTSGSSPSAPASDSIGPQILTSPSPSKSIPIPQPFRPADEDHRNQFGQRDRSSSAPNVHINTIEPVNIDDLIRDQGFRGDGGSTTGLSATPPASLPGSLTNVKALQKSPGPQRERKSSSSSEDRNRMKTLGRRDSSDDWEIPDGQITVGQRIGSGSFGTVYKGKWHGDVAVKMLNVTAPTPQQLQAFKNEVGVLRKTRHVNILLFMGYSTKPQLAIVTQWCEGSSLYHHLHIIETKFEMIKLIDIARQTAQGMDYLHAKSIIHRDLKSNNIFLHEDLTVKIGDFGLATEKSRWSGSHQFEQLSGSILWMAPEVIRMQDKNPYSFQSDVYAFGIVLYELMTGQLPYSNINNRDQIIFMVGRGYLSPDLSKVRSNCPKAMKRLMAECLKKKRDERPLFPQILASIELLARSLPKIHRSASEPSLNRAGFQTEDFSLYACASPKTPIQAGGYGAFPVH

| IC50 [1] [µM] | IC50 [3] [µM] | Structure (SMILES) | GI50 [2] [µM] |
| --- | --- | --- | --- |
| 14 | 8.8 | CN(C)CCOc1ccc(-c2nc(-c3ccc4cc(O)ccc4c3)c(-c3ccncc3)[nH]2)cc1 | 4.3 |
| 1.25 | 0.042 | CN(C)CCOc1ccc(-c2nc(-c3ccc4c(O)c(Cl)ccc4c3)c(-c3ccncc3)[nH]2)cc1 | 1.1 |
| 0.25 | 0.029 | CN(C)CCOc1ccc(-c2nc(-c3ccc4c(O)c(F)ccc4c3)c(-c3ccncc3)[nH]2)cc1 | 11 |
|  | > 100 | CN(C)CCOc1ccc(-c2nc(-c3ccc4ccc(=O)[nH]c4c3)c(-c3ccncc3)[nH]2)cc1 |  |
|  | > 100 | CN(C)CCOc1ccc(-c2nc(-c3ccc4[nH]c(=O)ccc4c3)c(-c3ccncc3)[nH]2)cc1 |  |
|  | > 10 | CN(C)CCOc1ccc(-c2nc(-c3ccc4c(=O)[nH]ccc4c3)c(-c3ccncc3)[nH]2)cc1 |  |
| 5.1 | 1.1 | CN(C)CCOc1ccc(-c2nc(-c3ccc4c(N)nccc4c3)c(-c3ccncc3)[nH]2)cc1 | 5.7 |
|  | > 10 | CN(C)CCOc1ccc(-c2nc(-c3ccc4cc(F)ccc4c3)c(-c3ccncc3)[nH]2)cc1 |  |
|  | > 10 | CN(C)CCOc1ccc(-c2nc(-c3ccc4cc(C(=O)O)ccc4c3)c(-c3ccncc3)[nH]2)cc1 |  |
| 5.9 | 0.58 | CN(C)CCOc1ccc(-c2nc(-c3ccc(Cl)c(Cl)c3)c(-c3ccncc3)[nH]2)cc1 | 1.6 |
|  | > 10 | CN(C)CCOc1ccc(-c2nc(-c3ccc(F)c(Cl)c3)c(-c3ccncc3)[nH]2)cc1 |  |
|  | > 10 | CN(C)CCOc1ccc(-c2nc(-c3ccc4c(CO)coc4c3)c(-c3ccncc3)[nH]2)cc1 |  |
|  | > 10 | CN(C)CCOc1ccc(-c2nc(-c3ccc4c(C(N)=O)coc4c3)c(-c3ccncc3)[nH]2)cc1 |  |
|  | > 10 | CN(C)CCOc1ccc(-c2nc(-c3ccc4c(C=O)csc4c3)c(-c3ccncc3)[nH]2)cc1 |  |
|  | > 10 | CN(C)CCOc1ccc(-c2nc(-c3ccc4c(CO)csc4c3)c(-c3ccncc3)[nH]2)cc1 |  |
| 2.3 | 0.19 | CN(C)CCOc1ccc(-c2nc(-c3ccc4c([C@@H](O)C(F)(F)F)csc4c3)c(-c3ccncc3)[nH]2)cc1 | 2.1 |
| 31 | 9.4 | CCCSc1csc2cc(-c3nc(-c4ccc(OCCN(C)C)cc4)[nH]c3-c3ccncc3)ccc12 | 2.3 |
|  | > 10 | CCC[S+]([O-])c1csc2cc(-c3nc(-c4ccc(OCCN(C)C)cc4)[nH]c3-c3ccncc3)ccc12 (configuration not stated) |  |
|  | 14 | CSc1csc2cc(-c3nc(-c4ccc(OCCN(C)C)cc4)[nH]c3-c3ccncc3)ccc12 |  |
|  | > 10 | CN(C)CCOc1ccc(-c2nc(-c3ccc4c([S+](C)[O-])csc4c3)c(-c3ccncc3)[nH]2)cc1 (configuration not stated) |  |
| 3.6 | 1.4 | CN(C)CCOc1ccc(-c2nc(-c3ccc4ccc(O)cc4c3)c(-c3ccncc3)[nH]2)cc1 | 3.2 |
| 0.39 | 0.009 | CN(C)CCOc1ccc(-c2nc(-c3ccc4c(O)cccc4c3)c(-c3ccncc3)[nH]2)cc1 | 0.22 |
|  | > 10 | CCC(O)c1csc2cc(-c3nc(-c4ccc(OCCN(C)C)cc4)[nH]c3-c3ccncc3)ccc12 (racemic) |  |
|  | > 10 | CN(C)CCOc1ccc(-c2nc(-c3ccc4c(C(O)C(F)(F)C(F)(F)F)csc4c3)c(-c3ccncc3)[nH]2)cc1 (racemic) |  |
| 2.7 | 0.33 | CN(C)CCOc1ccc(-c2nc(-c3ccc4c(C(O)C(F)(F)F)csc4c3)c(-c3ccncc3)[nH]2)cc1 (racemic) | 3.1 |
|  | > 10 | CN(C)CCOc1ccc(-c2nc(-c3ccc4sc(C(O)C(F)(F)F)cc4c3)c(-c3ccncc3)[nH]2)cc1 (racemic) |  |
|  | > 10 | CN(C)CCOc1ccc(-c2nc(-c3ccc(C(O)C(F)(F)F)cc3)c(-c3ccncc3)[nH]2)cc1 (racemic) |  |
